According to ChEMBL document CHEMBL1141218, “Further structure-activity relationship studies of piperidine-based monoamine transporter inhibitors: effects of piperidine ring stereochemistry on potency. Identification of norepinephrine transporter selective ligands and broad-spectrum transporter inhibitors” (J Med Chem, 2005):

Columns and labels:
[1] = biological target: Sodium-dependent dopamine transporter (Rattus norvegicus, UniProt P23977); assay: Ability to inhibit [3H]DA uptake through DAT in rat synaptosomes; assay type: subcellular, Brain
Sodium-dependent dopamine transporter, sequence (P23977 whole entry): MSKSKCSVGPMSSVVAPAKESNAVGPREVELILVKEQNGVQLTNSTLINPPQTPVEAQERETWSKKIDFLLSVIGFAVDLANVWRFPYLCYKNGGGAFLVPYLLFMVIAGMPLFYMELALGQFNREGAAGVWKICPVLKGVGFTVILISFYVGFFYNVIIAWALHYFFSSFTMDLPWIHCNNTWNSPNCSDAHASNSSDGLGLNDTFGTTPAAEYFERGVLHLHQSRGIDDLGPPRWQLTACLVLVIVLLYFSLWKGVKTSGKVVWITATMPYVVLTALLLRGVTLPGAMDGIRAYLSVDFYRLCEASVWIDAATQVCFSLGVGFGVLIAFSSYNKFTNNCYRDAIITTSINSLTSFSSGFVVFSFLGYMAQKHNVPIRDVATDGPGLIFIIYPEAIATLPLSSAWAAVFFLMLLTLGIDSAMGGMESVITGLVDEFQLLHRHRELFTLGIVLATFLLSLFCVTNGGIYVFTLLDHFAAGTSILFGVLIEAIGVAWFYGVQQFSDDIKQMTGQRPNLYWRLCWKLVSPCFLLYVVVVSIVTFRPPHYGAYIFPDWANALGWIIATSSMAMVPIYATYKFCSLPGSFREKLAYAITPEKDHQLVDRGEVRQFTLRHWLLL
Outline: (§1)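 Uptake inhibition values given as Ki. Each experiment tested six drug concentrations in triplicate, with two to four independent experiments per compound. Values are means ± SEM.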

[2] = biological target: Sodium-dependent serotonin transporter (Rattus norvegicus, UniProt P31652); assay: Ability to inhibit [3H]5-HT uptake through SERT in rat synaptosomes; assay type: subcellular, Brain; outline: as §1
Sodium-dependent serotonin transporter, sequence (P31652 whole entry): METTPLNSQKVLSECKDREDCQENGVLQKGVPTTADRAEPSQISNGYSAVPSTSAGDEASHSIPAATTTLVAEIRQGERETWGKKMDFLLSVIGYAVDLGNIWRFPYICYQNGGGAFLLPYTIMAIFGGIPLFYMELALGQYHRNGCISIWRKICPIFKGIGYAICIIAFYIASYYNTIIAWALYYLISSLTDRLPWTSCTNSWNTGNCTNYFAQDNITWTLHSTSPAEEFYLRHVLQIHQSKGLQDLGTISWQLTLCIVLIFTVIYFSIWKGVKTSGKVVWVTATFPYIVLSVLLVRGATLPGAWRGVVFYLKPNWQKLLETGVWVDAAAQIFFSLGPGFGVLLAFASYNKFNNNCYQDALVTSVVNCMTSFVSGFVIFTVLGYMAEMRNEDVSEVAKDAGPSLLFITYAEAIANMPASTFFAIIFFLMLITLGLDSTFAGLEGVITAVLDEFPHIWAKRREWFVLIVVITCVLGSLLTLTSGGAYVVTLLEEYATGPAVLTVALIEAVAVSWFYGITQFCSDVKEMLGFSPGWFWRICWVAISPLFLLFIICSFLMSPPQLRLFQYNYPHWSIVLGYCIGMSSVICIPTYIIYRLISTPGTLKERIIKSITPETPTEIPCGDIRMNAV

[3] = biological target: Norepinephrine transporter (Rattus norvegicus, UniProt Q9WTR4); assay: Ability to inhibit [3H]NE uptake through NET in rat synaptosomes; assay type: subcellular, Brain; outline: as §1
Norepinephrine transporter, sequence (Q9WTR4 whole entry): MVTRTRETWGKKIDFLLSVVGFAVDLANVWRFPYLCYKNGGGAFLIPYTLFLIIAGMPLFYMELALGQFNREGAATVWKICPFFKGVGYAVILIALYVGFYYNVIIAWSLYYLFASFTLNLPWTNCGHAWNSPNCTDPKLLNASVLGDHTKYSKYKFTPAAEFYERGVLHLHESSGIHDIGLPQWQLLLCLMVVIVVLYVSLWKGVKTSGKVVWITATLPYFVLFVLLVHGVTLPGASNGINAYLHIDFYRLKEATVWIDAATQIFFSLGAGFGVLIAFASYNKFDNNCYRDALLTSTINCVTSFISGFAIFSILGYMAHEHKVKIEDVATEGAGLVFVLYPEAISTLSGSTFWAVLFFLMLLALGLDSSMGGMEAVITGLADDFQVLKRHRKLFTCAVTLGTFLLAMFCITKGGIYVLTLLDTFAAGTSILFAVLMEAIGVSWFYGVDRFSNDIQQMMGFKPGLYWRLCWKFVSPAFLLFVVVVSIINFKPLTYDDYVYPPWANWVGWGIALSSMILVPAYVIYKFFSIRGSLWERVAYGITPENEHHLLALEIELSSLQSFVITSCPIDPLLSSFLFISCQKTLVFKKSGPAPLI

[4] = biological target: Monoamine transporters; serotonin & dopamine (Rattus norvegicus) (UniProt P31652+P23977); assay: Selectivity towards rat SERT over DAT; assay type: protein assay
Monoamine transporters; serotonin & dopamine (Rattus norvegicus), sequence (P23977 whole entry, looked up): as the sequence (P23977 whole entry) above
Monoamine transporters; serotonin & dopamine (Rattus norvegicus), sequence (P31652 whole entry, looked up): as the sequence (P31652 whole entry) above

| Compound | Ki [1] | Ki [2] | Ki [3] | Ratio Ki [4] |
| --- | --- | --- | --- | --- |
| CN1CC[C@@H](c2ccc(Cl)cc2)[C@@H](CSCC(=O)Nc2ccccc2)C1 | 80 nM | 91 nM | 1060 nM | 1.13 |
| CC(C)NC(=O)CSC[C@@H]1CN(C)CC[C@@H]1c1ccc(Cl)cc1 | 13 nM | 154 nM | 16 nM | 11.5 |
| CN1CC[C@@H](c2ccc(Cl)cc2)[C@H](CSCC(=O)NCc2ccccc2)C1 | 1570 nM | 753 nM | 32 nM | 0.48 |
| CC(=O)OCCSC[C@H]1CN(C)CC[C@H]1c1ccc(Cl)cc1 | 177 nM | 125 nM | 610 nM | 0.71 |
| CN1CC[C@@H](c2ccc(Cl)cc2)[C@@H](CSCC(=O)N(C)C)C1 | 176 nM | 173 nM | 47 nM | 0.98 |
| CN1CC[C@@H](c2ccc(Cl)cc2)[C@H](CSCC(=O)N2CCCCC2)C1 | > 3000 nM | 190 nM | 82 nM | < 0.06 |
| CC(C)NC(=O)CSC[C@@H]1CN(C)CC[C@H]1c1ccc(Cl)cc1 | 663 nM | 138 nM | 67 nM | 0.21 |
| CN1CC[C@@H](c2ccc(Cl)cc2)[C@@H](CSCC(=O)Nc2cccc3ccccc23)C1 | 102 nM | 108 nM | 101 nM | 1.06 |
| CN1CC[C@@H](c2ccc(Cl)cc2)[C@@H](CSCCO)C1 | 160 nM | 305 nM | > 3000 nM | 1.91 |
| CN1CC[C@@H](c2ccc(Cl)cc2)[C@@H](CSCC(=O)N2CCCCC2)C1 | > 3000 nM | 572 nM | 134 nM | < 0.19 |
| CC(=O)OCCSC[C@@H]1CN(C)CC[C@H]1c1ccc(Cl)cc1 | 536 nM | 130 nM | 52 nM | 0.24 |
| COC(=O)CSC[C@H]1CN(C)CC[C@H]1c1ccc(Cl)cc1 | 598 nM | 403 nM | 98 nM | 0.67 |
| CN1CC[C@H](c2ccc(Cl)cc2)[C@H](CSCC(=O)NCc2ccccc2)C1 | 3.9 nM | 23 nM | 85 nM | 5.81 |
| CN1CC[C@@H](c2ccc(Cl)cc2)[C@H](CSCC(=O)NCCc2ccccc2)C1 | 23 nM | 68 nM | 178 nM | 2.97 |
| CN1CC[C@H](c2ccc(Cl)cc2)[C@H](CSCCO)C1 | 37 nM | 185 nM | 26 nM | 5 |
| CN1CC[C@@H](c2ccc(Cl)cc2)[C@@H](CSCCOC(=O)c2ccccc2)C1 | 1470 nM | 270 nM | 143 nM | 0.18 |
| CN1CC[C@@H](c2ccc(Cl)cc2)[C@H](CSCC(=O)N(C)C)C1 | > 3000 nM | 186 nM | 218 nM | < 0.06 |

| Compound | Ki [1] | Ki [2] | Ki [3] | Ratio Ki [4] |
| --- | --- | --- | --- | --- |
| CNC(=O)CSC[C@@H]1CN(C)CC[C@H]1c1ccc(Cl)cc1 | 164 nM | 116 nM |  |  |
| COC(=O)[C@H]1CN(C)CC[C@H]1c1ccc(Cl)cc1 | 1560 nM | 56 nM | 415 nM | 0.04 |
| CN1CC[C@@H](c2ccc(Cl)cc2)[C@H](CSCCO)C1 | 185 nM | 129 nM | 123 nM | 0.69 |
| CNC(=O)CSC[C@H]1CN(C)CC[C@H]1c1ccc(Cl)cc1 | 215 nM | 1770 nM |  |  |
| CNC(=O)CSC[C@@H]1CN(C)CC[C@@H]1c1ccc(Cl)cc1 | 311 nM | 347 nM |  |  |
| CN1CC[C@@H](c2ccc(Cl)cc2)[C@@H](CSCC(=O)NCCc2ccccc2)C1 | 112 nM | 121 nM | 100 nM | 1.08 |
| CN1CC[C@@H](c2ccc(Cl)cc2)[C@@H](CSCC(=O)NCc2ccccc2)C1 | 302 nM | 22 nM | 54 nM | 0.07 |
| CC(C)NC(=O)CSC[C@H]1CN(C)CC[C@H]1c1ccc(Cl)cc1 | 142 nM | 36 nM | 11 nM | 0.25 |
| COC(=O)CSC[C@@H]1CN(C)CC[C@H]1c1ccc(Cl)cc1 | 2620 nM | 69 nM | 57 nM | 0.03 |
| COC(=O)CSC[C@@H]1CN(C)CC[C@@H]1c1ccc(Cl)cc1 | 38 nM | 182 nM | 22 nM | 4.88 |
| CN1CC[C@@H](c2ccc(Cl)cc2)[C@H](CSCCOC(=O)c2ccccc2)C1 | 378 nM | 71 nM | 56 nM | 0.19 |
| CC(=O)OCCSC[C@@H]1CN(C)CC[C@@H]1c1ccc(Cl)cc1 | 46 nM | 469 nM | 30 nM | 10.1 |
| CN1CC[C@@H](c2ccc(Cl)cc2)[C@H](CSCC(N)=O)C1 | 1100 nM | 545 nM | 53 nM | 0.49 |
| CN1CC[C@H](c2ccc(Cl)cc2)[C@H](CSCC(N)=O)C1 | 54 nM | 21 nM | 69 nM | 0.39 |
| CN1CC[C@H](c2ccc(Cl)cc2)[C@H](CSCC(=O)N(C)C)C1 | 17 nM | 8.8 nM | 63 nM | 0.53 |
| CN1CC[C@H](c2ccc(Cl)cc2)[C@H](CSCC(=O)N2CCCCC2)C1 | 34 nM | 42 nM | 13 nM | 1.22 |
